Assay outcomes (PubChem BioAssay)
RGS4 act: RGS4 potentiation or activation; B-score at 10 µM; HEK293 M3R/inducible RGS4, carbachol calcium flux Fluo4; hits give low values; hit rate 0.92% among 310,000;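 active = B-score of the integrated calcium signal more than 4 SD below the library mean, with starting fluorescence not abnormally high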;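 also: negative B-score means reduced calcium response which marks RGS4 activation or potentiation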
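Assay system: HEK293 FlpIn-TREx cells, stable M3R, doxycycline-inducible RGS4 / Probe or stimulus: carbachol, ECmax concentration / Times: overnight RGS4 induction, 30 min dye load 37 °C, 20 min compound RT / Signal: kinetic calcium fluorescence imaging with Fluo4-AM dye, 2 µM / Measure: Agonist-evoked peak-minus-minimum fluorescence over baseline, integrated ratio, B score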
RGS4 block: inhibitors of human RGS4. P49798. HEK293 M3R/RGS4 inducible, Fluo-4 calcium flux; hits give high values; triggered by carbachol at its EC20. B-score at 10 µM. hit rate 0.45% among 310,000. AID 463165;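 active = B-score, a plate-corrected calcium signal, over three deviations above library mean, with baseline fluorescence within five deviations of library mean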;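 also: RGS4 expression induced by doxycycline in cells with stable M3 receptor; B-score is computed from the integrated fluorescence ratio over baseline after carbachol; higher B-score means a larger calcium signal and so more RGS4 inhibition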
Target sequence (P49798 whole entry, looked up): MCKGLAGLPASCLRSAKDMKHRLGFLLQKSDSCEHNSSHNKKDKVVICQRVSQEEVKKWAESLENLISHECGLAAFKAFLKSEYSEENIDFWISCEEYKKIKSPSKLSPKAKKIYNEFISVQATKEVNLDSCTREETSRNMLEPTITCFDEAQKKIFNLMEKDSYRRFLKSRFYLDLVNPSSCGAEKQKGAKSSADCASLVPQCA
MrgX1 PAM: human MrgX1 positive allosteric modulation, primary screen. Q96LB2. MrgX1-HEK293, Fluo-4 calcium flux, FDSS; hits give high values. B-score at 10 µM. hit rate 0.63% among 310,000;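 active = plate-corrected calcium response at least 3 library SD above typical, normal starting fluorescence, not activating the receptor alone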;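 also: compound read alongside a low EC10 to EC30 dose of BAM8-22 agonist; peak minus trough fluorescence over baseline measured at the second addition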
Target sequence (Q96LB2 whole entry, looked up): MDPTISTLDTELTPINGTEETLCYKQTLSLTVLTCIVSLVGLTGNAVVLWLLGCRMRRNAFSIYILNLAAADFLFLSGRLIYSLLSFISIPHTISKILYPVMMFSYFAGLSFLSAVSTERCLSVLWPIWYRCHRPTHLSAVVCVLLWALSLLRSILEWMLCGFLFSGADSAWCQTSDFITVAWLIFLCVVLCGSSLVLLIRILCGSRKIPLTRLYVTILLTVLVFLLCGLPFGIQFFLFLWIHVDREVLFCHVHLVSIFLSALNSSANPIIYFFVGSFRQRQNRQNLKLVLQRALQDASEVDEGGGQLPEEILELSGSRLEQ
MrgX1 ag: agonists of human MrgX1 receptor; Q96LB2; MrgX1-HEK293 cells, Fluo-4 calcium fluorescence, agonist mode; hits give high values; B-score at 10 µM; hit rate 0.44% among 310,000; AID 588627;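 active = calcium response B-score plate-corrected fluorescence ratio at least 3 library SD, with starting fluorescence B-score inside 5 SD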
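Test system: HEK293 cells stably expressing human MrgX1 receptor; amount: 15,000 cells per well; doses: compound delivered in addition one of three; times: overnight plating before 1 h dye loading; detection: Fluo-4 NW calcium-flux fluorescence, kinetic read; read-out basis: B-scored fluorescence response ratio; controls: positive and negative controls per plate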
MrgX1 antagonist: antagonists of human MrgX1 receptor; AID 588676; B-score at 10 µM; MRGX1-HEK293 calcium flux, Fluo-4, BAM8-22 antagonism; hits give low values; Q96LB2; hit rate 1.3% among 310,000;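 active = calcium-response B-score plate-corrected more than 3 library SD below zero, starting fluorescence within 5 deviations, no agonist response on first addition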;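 also: peak minus trough fluorescence over baseline after final BAM8-22 challenge near maximal dose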
MrgX1 PAM conf: human MrgX1 positive allosteric modulation, re-confirmation; shares compounds with MrgX1 PAM; MrgX1-HEK293, Fluo-4 calcium fluorescence, FDSS; activation (ratio percentage), % at 10 µM; hit rate 13% among 1,200;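 active = ratio at least 3 SD above the weak peptide control, stable starting fluorescence, no direct agonism earlier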;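 also: compound followed by low BAM8-22 agonist challenge near EC20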
HEK293 Ca flux: counter-screen for MrgX1 antagonists: effect in parental HEK293 cells | AID 624111 | shares compounds with MrgX1 antagonist | hit rate 2% among 4,000 | fluorescence ratio F(max-min)/F0 at 10 µM | Fluo-4 calcium fluorescence, FDSS;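 active = duplicate-averaged calcium fluorescence ratio at least three times the standard deviation of buffer wells, a nonspecific response in parental cells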
HEK293 Ca counter: MrgX1 allosteric activator counter-screen hit in parental HEK293 cells. shares compounds with MrgX1 antagonist. parental HEK293 calcium flux, Fluo-4 fluorescence ratio; hits give high values. fluorescence ratio F(max-min)/F0 at 10 µM. hit rate 0.4% among 4,000;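 active = calcium fluorescence ratio, averaged over duplicates, at least 3 SD of the buffer-well ratio, meaning a nonspecific response in receptor-free cells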;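 also: untransfected parental HEK293 lacking MrgX1 used as counterscreen for MrgX1 allosteric activators; fluorescence change taken during the second addition on a kinetic imager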
HEK293 Ca cntr2: counter-screen for MrgX1 activators: effect in parental HEK293 cells. shares compounds with MrgX1 antagonist. fluorescence ratio F(max-min)/F0 at 10 µM. Fluo-4 calcium fluorescence (FDSS); hits give high values. hit rate 8.7% among 4,000;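 active = calcium fluorescence ratio at least three times the spread of buffer wells, meaning a non-specific response in parental cells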
Of the large screens only hits and unclear results are named; the others gave an inactive call (follow-up assays come after a bar, where shown). Rows were chosen to be rich in hits. Some 3.5% of all compounds tested hit in one or more screens of this group.

CCOC(=O)N1CCN(C(=O)C2CCC(=O)N(Cc3ccc(Cl)cc3)C2)CC1 (stereo not drawn)	none
Cc1nnc(NC(=O)c2ccc(S(=O)(=O)N3CCOCC3)cc2)s1	MrgX1 PAM 9.8 | MrgX1 PAM conf inactive | HEK293 Ca flux inactive | HEK293 Ca counter inactive | HEK293 Ca cntr2 inactive
CC1CCCN(S(=O)(=O)c2ccc(C(=O)Nc3nnc(-c4ccccc4Cl)o3)cc2)C1 (stereo not drawn)	MrgX1 PAM 8.7 | MrgX1 PAM conf inactive | HEK293 Ca flux inactive | HEK293 Ca counter inactive | HEK293 Ca cntr2 inactive
Nc1ncnc2nc(N3CCN(C(=O)c4ccccc4)CC3)[nH]c12	MrgX1 PAM 17 | MrgX1 PAM conf inactive | HEK293 Ca flux inactive | HEK293 Ca counter inactive | HEK293 Ca cntr2 inactive
O=C(Nc1nnc(SCC(=O)N2CCCCC2)s1)c1ccc(F)cc1F	MrgX1 PAM 6.8 | MrgX1 PAM conf inactive | HEK293 Ca flux inactive | HEK293 Ca counter inactive | HEK293 Ca cntr2 inactive
O=C(CCCN1C(=O)/C(=C\c2cccs2)SC1=S)Nc1cccnc1	none
COc1ccc(/C=C(/C#N)C(=O)Nc2ccccc2C)cc1C(=O)O	none
CCCc1nc2c(s1)CCc1onc(-c3ccc(Cl)cc3)c1-2	none
CC(NC(=O)c1ccccc1)C(=O)N/N=C/c1ccccc1 (stereo not drawn)	none
Cc1ccc(SCCNS(=O)(=O)c2ccc(F)cc2)cc1	none
COc1ccccc1OCC(O)CN1CCN(C(=O)c2ccccc2)CC1 (stereo not drawn)	none
COc1ccc(NCC(=O)Nc2ccc(Br)cc2F)c(OC)c1	MrgX1 PAM 9.2 | MrgX1 PAM conf inactive | HEK293 Ca flux inactive | HEK293 Ca counter inactive | HEK293 Ca cntr2 inactive
CCN(CC)S(=O)(=O)c1ccc(Cl)nc1	MrgX1 PAM 9.3 | MrgX1 PAM conf inactive | HEK293 Ca flux inactive | HEK293 Ca counter inactive | HEK293 Ca cntr2 inactive
CCC1(C)Cc2ccccc2-c2nc(NCCCO)n(C)c(=O)c21 (stereo not drawn)	none
CCC(=O)Nc1ccc(NC(=O)c2ccc3c(c2)OCO3)cc1	none
CC(Sc1nnc(-c2cccnc2)n1C)C(=O)N1CCOCC1 (stereo not drawn)	none
CCOC(=O)C(=O)Nc1ccccc1C(=O)NCc1ccccc1	none
COC(=O)CNC(=O)CSc1nc2sc(-c3ccccc3)cc2c(=O)n1-c1ccccc1	MrgX1 PAM 11 | MrgX1 PAM conf inactive | HEK293 Ca flux inactive | HEK293 Ca counter inactive | HEK293 Ca cntr2 inactive
CSc1cccc(NS(=O)(=O)c2cn(C)cn2)c1	MrgX1 PAM 12 | MrgX1 PAM conf inactive | HEK293 Ca flux inactive | HEK293 Ca counter inactive | HEK293 Ca cntr2 inactive
CCc1ccc(NC(=O)c2ccc3c(c2)C(=O)N(CCOC)C3Nc2ccc(CC)cc2)cc1 (stereo not drawn)	none
CCOC1=C/C(=C/c2c(N)n3nc(S(=O)(=O)CC)sc3nc2=O)C=CC1=O	MrgX1 PAM 34 | MrgX1 PAM conf inactive | HEK293 Ca flux 0.64 | HEK293 Ca counter inactive | HEK293 Ca cntr2 46
O=C1C(=O)N(Cc2ccccc2)C(=O)N1CCN1C(=O)c2ccccc2C1=O	none
CCC(C)(C)n1nnnc1C(c1ccc(Cl)cc1)N1CCN(C)CC1 (stereo not drawn)	MrgX1 PAM 11 | MrgX1 PAM conf inactive | HEK293 Ca flux inactive | HEK293 Ca counter inactive | HEK293 Ca cntr2 inactive
Cc1nc2c3cc(F)ccc3n(Cc3ccccc3F)c2s1	MrgX1 PAM 9 | MrgX1 PAM conf inactive | HEK293 Ca flux inactive | HEK293 Ca counter inactive | HEK293 Ca cntr2 inactive
COCC(=O)N1CCC(Oc2ccc(C(=O)NCc3cc(C(C)C)no3)cc2)CC1	none
O=C(CCN1C(=O)/C(=C\c2cccs2)SC1=S)Nc1ccc(C(=O)O)cc1	none
Nc1nc(C23CC4CCC(CC(C4)C2)C3)cs1	MrgX1 PAM 7.1 | MrgX1 PAM conf inactive | HEK293 Ca flux inactive | HEK293 Ca counter inactive | HEK293 Ca cntr2 inactive
Cc1nc(NC(=O)CC(C)C)sc1-c1csc(Nc2ccc(Cl)cc2)n1	none
CC1CCCC(C)N1C(=O)CSc1nnc(NC(=O)c2cccs2)s1 (stereo not drawn)	MrgX1 PAM 14 | MrgX1 PAM conf inactive | HEK293 Ca flux inactive | HEK293 Ca counter inactive | HEK293 Ca cntr2 inactive
COC1=NS(=O)(=O)c2ccccc21	none
CN(C)CCOC(c1ccccc1)c1ccccc1 (tested in a mixture with another compound)	none
CCC1(C)Cc2ccccc2-c2nc(NCCO)n(-c3ccccc3)c(=O)c21 (stereo not drawn)	MrgX1 PAM 7.7 | MrgX1 PAM conf inactive | HEK293 Ca flux inactive | HEK293 Ca counter inactive | HEK293 Ca cntr2 inactive
O=C(c1cc2cc(F)ccc2[nH]1)N1CCCC(Nc2ccc(F)cc2)C1 (stereo not drawn)	MrgX1 PAM 13 | MrgX1 PAM conf inactive | HEK293 Ca flux inactive | HEK293 Ca counter inactive | HEK293 Ca cntr2 inactive
Cc1cccc(N=C2CSC(=O)N2)c1	MrgX1 PAM 7.4 | MrgX1 PAM conf inactive | HEK293 Ca flux inactive | HEK293 Ca counter inactive | HEK293 Ca cntr2 inactive
N#CCC(=O)N/N=C/c1cn(Cc2ccccc2C#N)c2ccccc12	none
COCCNC(=O)COC(=O)c1cc(-c2ccc(OC)cc2)nc2ccccc12	none
Cc1ccc(OCC(=O)NCc2cccs2)c([N+](=O)[O-])n1	none
Cc1ccc(NC(=O)CC2C(=O)N(Cc3ccccc3)C(=S)N2NC(=O)c2ccccc2)c(C)c1 (stereo not drawn)	none
Cc1nc2ccc3nc(NC(=O)C4COc5ccccc5O4)sc3c2s1 (stereo not drawn)	MrgX1 PAM 8.1 | MrgX1 PAM conf 7.8% | HEK293 Ca flux inactive | HEK293 Ca counter inactive | HEK293 Ca cntr2 inactive
COc1ccc(-c2cc(C(F)(F)F)n3ncc(C(=O)N(C)Cc4ccccc4)c3n2)cc1	MrgX1 PAM 6.9 | MrgX1 PAM conf inactive | HEK293 Ca flux inactive | HEK293 Ca counter inactive | HEK293 Ca cntr2 inactive
FC(F)Sc1ccc(NC(=S)NC2CCCC2)cc1	MrgX1 PAM 6.8 | MrgX1 PAM conf inactive | HEK293 Ca flux inactive | HEK293 Ca counter inactive | HEK293 Ca cntr2 inactive
N=C1S/C(=C\c2ccc(-c3cccc(Cl)c3)o2)C(=O)N1c1nccs1	none
COc1ccc(CC(=O)OCC(=O)Nc2ccc3c(c2)OCO3)cc1	MrgX1 PAM 10 | MrgX1 PAM conf inactive | HEK293 Ca flux inactive | HEK293 Ca counter inactive | HEK293 Ca cntr2 inactive
COc1cccc(CN2CCNC(=O)C2CC(=O)N2CCCCO2)c1OC (stereo not drawn)	none
